# In ChEMBL document CHEMBL1145545, “Discovery of a novel A2B adenosine receptor antagonist as a clinical candidate for chronic inflammatory airway diseases” (J Med Chem, 2008):
# Experiments:
# [1] = target: T1, Adenosine receptor A3 (Homo sapiens, UniProt P0DMS8); assay: Displacement of [125I]ABMECA from human recombinant adenosine A3 receptor expressed in CHO cells; assay type: cell-based
# T1 sequence (P0DMS8 whole entry): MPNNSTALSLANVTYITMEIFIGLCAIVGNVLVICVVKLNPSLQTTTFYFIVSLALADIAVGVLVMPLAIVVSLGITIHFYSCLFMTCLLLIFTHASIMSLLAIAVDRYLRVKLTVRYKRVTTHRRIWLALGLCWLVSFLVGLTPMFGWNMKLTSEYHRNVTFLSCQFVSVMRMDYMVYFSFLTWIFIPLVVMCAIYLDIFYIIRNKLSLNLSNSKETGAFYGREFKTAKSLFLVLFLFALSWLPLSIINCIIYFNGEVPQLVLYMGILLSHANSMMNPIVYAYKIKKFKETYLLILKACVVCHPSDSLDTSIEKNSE
# Method in brief: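 Human A3 receptor stably expressed in CHO cells; membranes incubated with 0.1 nM 125I-AB-MECA and test compound in 50 mM Tris, 1 mM EDTA, 10 mM MgCl2 plus 1 U/mL adenosine deaminase, 25 °C, 90 min; filtration, four ice-cold washes. Nonspecific binding defined with 1 µM IB-MECA; Ki determined.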
# [2] = target: T2, Adenosine receptor A2b (Homo sapiens, UniProt P29275); assay: Displacement of [3H]ZM-241385 from human recombinant adenosine A2B receptor expressed in HEK293 cells; assay type: cell-based
# T2 sequence (P29275 whole entry): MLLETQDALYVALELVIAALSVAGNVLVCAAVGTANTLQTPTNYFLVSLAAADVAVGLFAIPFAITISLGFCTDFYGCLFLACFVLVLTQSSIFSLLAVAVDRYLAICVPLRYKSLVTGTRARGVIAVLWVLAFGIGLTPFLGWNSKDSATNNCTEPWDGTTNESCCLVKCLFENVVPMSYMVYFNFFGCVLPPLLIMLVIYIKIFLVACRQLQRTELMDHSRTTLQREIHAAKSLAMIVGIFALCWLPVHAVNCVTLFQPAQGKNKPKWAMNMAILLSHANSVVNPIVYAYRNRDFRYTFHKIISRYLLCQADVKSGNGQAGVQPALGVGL
# Method in brief: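 Membranes from HEK293 cells stably expressing human A2B receptor; competition with 10 nM radioligand, 50 µg membrane protein, in 50 mM Tris/1 mM EDTA with 1 U/mL adenosine deaminase, 25 °C for 90 min with gentle agitation; filtration, four ice-cold Tris/MgCl2 washes. Nonspecific binding defined with 10 µM unlabelled ligand; Ki calculated.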
# [3] = species on record: Homo sapiens; assay: Selectivity for human recombinant adenosine A2B receptor over human recombinant adenosine A1 receptor
# [4] = species on record: Homo sapiens; assay: Selectivity for human recombinant adenosine A2B receptor over human recombinant adenosine A2A receptor
# [5] = target: T3, Adenosine receptor A1 (Homo sapiens, UniProt P30542); assay: Displacement of [3H]CPX from human recombinant adenosine A1 receptor expressed in CHO cells; assay type: cell-based
# T3 sequence (P30542 whole entry): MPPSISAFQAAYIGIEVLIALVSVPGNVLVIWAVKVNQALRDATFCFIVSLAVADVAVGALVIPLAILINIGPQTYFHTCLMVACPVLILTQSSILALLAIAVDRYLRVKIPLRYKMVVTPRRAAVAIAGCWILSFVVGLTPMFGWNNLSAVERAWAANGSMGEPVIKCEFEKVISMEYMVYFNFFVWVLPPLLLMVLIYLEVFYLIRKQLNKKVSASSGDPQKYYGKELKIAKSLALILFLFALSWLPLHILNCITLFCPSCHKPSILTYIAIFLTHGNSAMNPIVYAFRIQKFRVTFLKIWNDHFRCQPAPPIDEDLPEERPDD
# Method in brief: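 CHO cell membranes stably expressing human A1 receptor; 0.5 nM [3H]CPX competed with test compound in 50 mM Tris/1 mM EDTA plus 1 U/mL adenosine deaminase, 25 °C, 90 min, gentle agitation; filtration and four ice-cold Tris/MgCl2 washes. Nonspecific binding defined with 1 µM CPX; Ki values derived.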
# [6] = Cmax in Sprague-Dawley rat at 2 mg/kg, po; assay type: ADME, organism-based; parameters: dose 2 mg/kg, route oral; settings: in vivo
# [7] = Half life in Sprague-Dawley rat at 2 mg/kg, po; assay type: ADME, organism-based; parameters: dose 2 mg/kg, route oral; settings: in vivo
# [8] = species on record: Homo sapiens; assay: Selectivity for human recombinant adenosine A2B receptor over human recombinant adenosine A3 receptor
# [9] = target: Adenosine receptor A2a (Homo sapiens, UniProt P29274); assay: Displacement of [3H]ZM-241385 from human recombinant adenosine A2A receptor expressed in HEK293 cells; assay type: cell-based
# Chain of Adenosine receptor A2a (P29274 whole entry): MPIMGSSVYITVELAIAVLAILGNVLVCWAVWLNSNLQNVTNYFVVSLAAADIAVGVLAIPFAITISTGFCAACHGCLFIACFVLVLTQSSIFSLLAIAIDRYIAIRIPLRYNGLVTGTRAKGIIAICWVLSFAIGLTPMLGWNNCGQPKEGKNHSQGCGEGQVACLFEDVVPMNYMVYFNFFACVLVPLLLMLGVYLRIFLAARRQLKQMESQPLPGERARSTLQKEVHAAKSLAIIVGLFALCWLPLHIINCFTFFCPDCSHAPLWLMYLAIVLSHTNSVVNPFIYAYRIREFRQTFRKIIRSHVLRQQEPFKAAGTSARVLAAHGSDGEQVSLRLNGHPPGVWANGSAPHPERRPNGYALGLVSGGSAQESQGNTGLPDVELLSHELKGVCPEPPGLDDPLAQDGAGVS
# Method in brief: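 Membranes from HEK293 cells stably expressing human A2A receptor; 2 nM radioligand competed in 50 mM Tris/1 mM EDTA with 1 U/mL adenosine deaminase for 90 min at 25 °C with agitation; filtration, four ice-cold Tris/MgCl2 washes. Nonspecific binding defined with 1 µM unlabelled ligand; Ki computed.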
# [10] = Plasma concentration in Sprague-Dawley rat at 2 mg/kg, po after 6 hrs; assay type: ADME, organism-based; parameters: dose 2 mg/kg, route oral
# [11] = Plasma concentration in Sprague-Dawley rat at 2 mg/kg, po after 4 hrs; assay type: ADME, organism-based; parameters: dose 2 mg/kg, route oral
# [12] = AUC (0 to tlast) in Sprague-Dawley rat at 2 mg/kg, po; assay type: ADME, organism-based; parameters: dose 2 mg/kg, route oral; settings: plasma
# [13] = Tmax in Sprague-Dawley rat at 2 mg/kg, po; assay type: ADME, organism-based; parameters: dose 2 mg/kg, route oral; settings: in vivo
# [14] = target: T4, Adenosine receptor A2b (Mus musculus) (UniProt Q60614); assay: Antagonist activity at mouse adenosine A2B receptor expressed in NIH3T3 cells assessed as inhibition of NECA-induced cAMP accumulation; assay type: functional, cell-based
# T4 sequence (whole entry): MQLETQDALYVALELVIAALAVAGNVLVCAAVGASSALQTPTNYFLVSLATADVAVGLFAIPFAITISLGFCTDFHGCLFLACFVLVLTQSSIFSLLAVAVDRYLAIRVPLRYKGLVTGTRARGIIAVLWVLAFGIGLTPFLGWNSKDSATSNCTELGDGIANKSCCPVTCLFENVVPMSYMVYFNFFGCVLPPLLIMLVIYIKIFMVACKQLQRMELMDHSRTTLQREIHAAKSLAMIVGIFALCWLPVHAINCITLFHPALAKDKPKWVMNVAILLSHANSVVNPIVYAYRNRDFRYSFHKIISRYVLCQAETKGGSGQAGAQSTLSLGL
# Method in brief: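 Mouse NIH/3T3 cells stimulated with NECA (1 nM to 100 µM) without or with increasing antagonist concentrations; cAMP accumulation measured. KB obtained by Schild analysis; mean ± SEM of three experiments in duplicate.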
Structure (SMILES),Ki [1] [nM],Ki [2] [nM],Ratio Ki [3],Ratio Ki [4],Ki [5] [nM],Cmax [6] [ng/mL],half-life [7] [h],Ratio Ki [8],Ki [9] [nM],concentration at 6 h [10] [ng/mL],concentration at 4 h [11] [ng/mL],AUC(0-t) [12] [ng·h/mL],Tmax [13] [h],Kb [14] [nM]
CCCn1c(=O)c2[nH]c(-c3cnn(Cc4ccc(C(F)(F)F)nc4)c3)nc2n(CC)c1=O,440,18,139,125,2500,671,9.7,24,2250,–,–,–,–,–
CC(C)Cn1c(=O)c2[nH]c(-c3cnn(Cc4cccc(F)c4)c3)nc2n(C)c1=O,107,60,6,5,352,–,–,2,301,–,–,–,–,–
CCn1c(=O)n(CC2CC2)c(=O)c2[nH]c(-c3cnn(Cc4ccc(C(F)(F)F)nc4)c3)nc21,400,16,80,142,1280,–,–,25,2280,–,–,–,–,–
CCCn1c(=O)c2[nH]c(-c3cnn(Cc4noc(-c5ccc(C(F)(F)F)cc5)n4)c3)nc2n(CC)c1=O,> 9000,24,> 250,> 208,> 6000,34.6,–,> 375,> 5000,17.3,7.75,65.6,6,–
CCCn1c(=O)c2[nH]c(-c3cnn(Cc4cccc(C(F)(F)F)c4)c3)nc2n(CC)c1=O [GS 6201],1070,22,88,149,1940,1110,4.25,48,3280,–,–,–,–,2
CCCCn1c(=O)c2[nH]c(-c3cnn(Cc4cccc(C(F)(F)F)c4)c3)nc2n(C)c1=O,453,11,38,43,427,–,–,41,481,–,–,–,–,–
CCCn1c(=O)c2[nH]c(-c3cnn(Cc4cccc(C(F)(F)F)c4)c3)nc2n(C)c1=O,408,14,31,32,441,–,–,29,450,–,–,–,–,–
Cn1c(=O)n(CC2CC2)c(=O)c2[nH]c(-c3cnn(Cc4ccccc4)c3)nc21,91,11,14,13,154,–,–,8,149,–,–,–,–,–
CCn1c(=O)c2[nH]c(-c3cnn(Cc4ccccc4)c3)nc2n(C)c1=O,92,2,130,36,260,–,–,46,73,–,–,–,–,–
Cn1c(=O)n(CC2CC2)c(=O)c2[nH]c(-c3cnn(Cc4cccc(C(F)(F)F)c4)c3)nc21,160,21,8,15,167,–,–,7,312,–,–,–,–,–
CCCn1c(=O)c2[nH]c(-c3cnn(Cc4cc(-c5ccc(C(F)(F)F)cc5)on4)c3)nc2n(CC)c1=O,3810,25,87,94,2190,–,–,152,2370,–,–,–,–,–
